Drawing on ChEMBL document CHEMBL4414600, “Discovery of a Furanopyrimidine-Based Epidermal Growth Factor Receptor Inhibitor (DBPR112) as a Clinical Candidate for the Treatment of Non-Small Cell Lung Cancer” (J Med Chem, 2019), this text covers Activity, TGI and Cmax for one compound.

In data set [1] the target is T1, Cytoplasmic tyrosine-protein kinase BMX (Homo sapiens) (UniProt P51813).
T1 sequence (whole entry): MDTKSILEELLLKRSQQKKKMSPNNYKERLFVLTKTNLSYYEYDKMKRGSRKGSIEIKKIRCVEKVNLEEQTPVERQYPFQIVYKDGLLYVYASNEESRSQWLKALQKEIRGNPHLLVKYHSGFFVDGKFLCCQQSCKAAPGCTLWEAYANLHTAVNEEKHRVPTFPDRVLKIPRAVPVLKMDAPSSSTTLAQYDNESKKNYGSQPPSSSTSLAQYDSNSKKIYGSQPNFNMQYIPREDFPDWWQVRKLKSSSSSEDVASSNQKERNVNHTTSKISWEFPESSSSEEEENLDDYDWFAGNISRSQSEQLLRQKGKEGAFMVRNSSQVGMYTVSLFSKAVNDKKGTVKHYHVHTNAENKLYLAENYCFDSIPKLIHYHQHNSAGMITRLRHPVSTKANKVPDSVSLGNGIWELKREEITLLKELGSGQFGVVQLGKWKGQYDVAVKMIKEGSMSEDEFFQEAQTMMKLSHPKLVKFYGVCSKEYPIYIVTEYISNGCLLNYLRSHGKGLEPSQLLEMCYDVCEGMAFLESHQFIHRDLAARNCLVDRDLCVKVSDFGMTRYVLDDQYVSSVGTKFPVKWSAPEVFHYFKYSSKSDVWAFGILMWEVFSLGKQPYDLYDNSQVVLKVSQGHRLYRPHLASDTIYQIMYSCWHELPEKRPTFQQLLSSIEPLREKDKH
Description: Binding affinity to wild-type human full length BMX (M1 to H675 residues) expressed in bacterial expression system assessed as residual binding level at 10000 nM by Kinomescan method relative to control. Put shortly: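 KINOMEScan competition binding panel run at 10,000 nM compound, with results expressed as percent of control binding. S(10) is the fraction of non-mutant kinases below 10% of control, out of 395 tested.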

For a further data set, the system named is NCI-H1975. The experiment in a line: Antitumor activity against human NCI-H1975 cells xenografted in nude BALB/c mouse assessed as inhibition of tumor growth at 50 mg/kg, po QD for 15 days relative to control. In kind it is functional. Put shortly: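 H1975 cells were grown in RPMI1640 with 10% heat-inactivated FBS at 37 °C, 5% CO2, and passaged by trypsin-EDTA. 5x10^6 cells in 0.1 ml PBS were injected subcutaneously at the right flank of BALB/c nude mice. Oral QD dosing for 15 days began at a mean tumor size of 147 mm³, n = 5 per group.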
(In general: In xenograft studies the graft and the host belong to different species.)

A short description of data set [2]: Cmax in rat at 23.6 mg/kg, po. In kind it is ADME, organism-based. Also on record: dose 23.6 mg/kg, route oral. The conditions noted are these: in vivo. The method, boiled down: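 Rat pharmacokinetics: single IV injection at 5 mg/kg or oral dosing at 20 mg/kg (23.6 mg/kg oral for one compound). Plasma parameters t1/2, CL, Vss, AUC(0-inf), Cmax, Tmax and oral bioavailability F were derived from the concentration–time profiles.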

In general, TGI refers to how far tumour growth fell short of that in controls. By Cmax is commonly meant the peak of the concentration-time curve. In the case of `CN(C)C/C=C/C(=O)Nc1cccc(-c2c(-c3ccccc3)oc3ncnc(N[C@H](CO)c4ccccc4)c23)c1`, the Activity in data set [1] was determined as 4.8%. Also, the TGI in the data set with NCI-H1975 came to 34%. For the same compound, the peak level in data set [2] (Cmax) was 508 ng/mL.
